Results filed as inconclusive are left out.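 The calls were made as follows, unless noted: active = viability increase at or above a cutoff of the median across tested compounds plus 3 SD (cut at about 8.5% in these data, passing the limit was not always enough); inconclusive = some gains above the cutoff, reason not given; inactive = the rest.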
Columns and labels:
[1] = S. cerevisiae growth inhibition in permissive medium (OD615), pilot counter-assay for S. cerevisiae lifespan shortening project, permissive growth control (AID 705;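 active = growth inhibition above 25% in both replicates, a cutoff set 3 SD above the mean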); details: OD615, 24 h, at 10 µM, active compounds read high
Procedure, shortened: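 System: Engineered DeaD yeast | Buffer or medium: SC raffinose/galactose permissive medium | Doses: 10 µM single dose, 0.25% DMSO | Times: 24 h exposure, 30 °C | Measured by: OD615 turbidity read | Read-out: Yeast growth inhibition indicated by reduced 24 h OD615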

[2] = S. cerevisiae growth inhibition in restrictive medium, OD615, pilot screen, restrictive growth control, yeast lifespan reduction project (AID 706;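 active = growth inhibition above a set limit, 3 SD over mean compound inhibition, in both replicates, cut at about 43% in these data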;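 also: modified DeaD lifespan yeast strain shifted to restrictive glucose medium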); details: OD615, 48 h, at 10 µM, active compounds read high
Procedure, shortened: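 Assay system: engineered S. cerevisiae DeaD strain; Buffer or medium: CSMM-D glucose medium; Dosing: 10 µM compound, 0.25% DMSO; Times: cell pre-growth 4 h, compound exposure 48 h, 30 °C; Detection: absorbance (optical density) measured at 615 nm.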

[3] = doxorubicin toxicity protection in MRP-1 cells – H69AR cells, CellTiter-Glo, duplicate, MRP-1 activator project, pilot screen (AID 807); details: H69AR viability with doxorubicin, CellTiter-Glo luminescence; at 10 µM; active compounds read high;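 also: compound pretreatment 18-22 h then 72 h combined with doxorubicin; 0% = doxorubicin alone and 100% = vehicle without doxorubicin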
[4] = viability of HCT116 without oncogenic beta-catenin – human colon tumor cells, pilot screen (AID 823;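 active = cell viability at or below a set limit in both duplicate runs, the limit being the all-compound median minus 4 SD, cut at about 23% in these data, passing the limit was not always enough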;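 also: 0% = wells killed by 20 µM Hyamine and 100% = untreated DMSO cell wells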); details: HCT116 beta-catenin knockout viability, CellTiter-Glo, 60 h; at 10 µM; active compounds read low
[5] = viability of PTEN-null HCT116 cells – cell-based, HCT116 clonal line, CellTiter-Glo, pilot screen (AID 824;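 active = viability at or below 27.92% in each of two runs, the all-compound median minus 4 SD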;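 also: 0% = 20 µM Hyamine control and 100% = vehicle cell control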); details: HCT116 PTEN-deleted viability, 60 h, at 10 µM, active compounds read low
[6] = RAM pathway blockade in budding yeast – dse1pr::URA3 reporter, 5-FOA selection, pilot screen (AID 869;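 active = inhibition over a set limit, the all-compound mean plus 3 SD, in both replicate runs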;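 also: 0% = DMSO wells with no growth and 100% = 10 µM 1-NA-PP1 with full growth; RAM network block rescues cells from 5-FOA so hits raise OD615 growth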); details: S. cerevisiae dse1pr::URA3 5-FOA growth, OD615, 2 d; at 10 µM; active compounds read high; strain carries analog-sensitive mutant Cbk1 kinase
[7] = RAM signaling pathway blockade in yeast – S. cerevisiae, Pdr1DBD-CYC8 efflux-inhibited sensitized strain, primary screen (AID 1298;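 active = RAM network inhibition above 8.4% in each of two replicates, 3 SD over the compound average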;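 also: 0% = DMSO untreated cells without growth and 100% = 10 µM 1-NA-PP1 full growth; higher means more yeast growth rescued from 5-FOA killing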); details: S. cerevisiae cbk1-as DSE1-URA3 strain, 5-FOA growth OD615, 2 d; at 50 µM; active compounds read high

COCCn1c(=O)[nH]c2cc(C(=O)NCC3CCCO3)ccc2c1=O (stereo unspecified)
inactive: growth inhibition [1] -6.33% | growth inhibition [2] -1.18% | viability increase [3] -0.04% | viability [4] 100% | viability [5] 95.2% | inhibition [6] 1.23% | RAM network inhibition [7] 1.45%

CCn1c(=O)c2cc(C(=O)N3CCCC3)sc2c2ccccc21
inactive: growth inhibition [1] -4.95% | growth inhibition [2] 13% | viability increase [3] -1.55% | viability [4] 111% | viability [5] 96.8% | inhibition [6] 1.59% | RAM network inhibition [7] 2.1%

CCOc1ccc(Cn2nnc(C(=O)NCc3ccccc3)c2N)cc1
inactive: growth inhibition [1] 2.25% | growth inhibition [2] 3.87% | viability increase [3] 2.17% | viability [4] 93.2% | viability [5] 85.5% | inhibition [6] 0.395% | RAM network inhibition [7] 3.74%

CCOC(=O)c1sc(NC(=O)C2CC2)nc1C
inactive: growth inhibition [1] -2.83% | growth inhibition [2] 0.375% | viability increase [3] 0.91% | viability [4] 99.6% | viability [5] 95.1% | inhibition [6] 0.595% | RAM network inhibition [7] -1.46%

O=C(Cn1cc2c(n1)CCCCC2)NCc1ccccc1
inactive: growth inhibition [1] -13.4% | growth inhibition [2] 0.525% | viability increase [3] -0.82% | viability [4] 102% | viability [5] 86.5% | inhibition [6] 1.06% | RAM network inhibition [7] 3.47%

CC(=O)Nc1ccc(S(=O)(=O)Nc2cccc(C(=O)NC(C)(C)C)c2)cc1
inactive: growth inhibition [1] -5.5% | growth inhibition [2] -5.24% | viability increase [3] -1.14% | viability [4] 92.1% | viability [5] 88.2% | inhibition [6] 1.53% | RAM network inhibition [7] 6.92%

COC(=O)COC(=O)c1ccc(Oc2nc(OC)nc(N(C)C)n2)cc1
inactive: growth inhibition [1] -10.3% | growth inhibition [2] -13.7% | viability increase [3] 0.83% | viability [4] 103% | viability [5] 104% | inhibition [6] 1.35% | RAM network inhibition [7] 2.76%

O=C(CSc1nc2c(c(=O)n1-c1ccc(Cl)cc1)SCC2)N1CCOCC1
inactive: growth inhibition [1] -10.3% | growth inhibition [2] -2.5% | viability increase [3] -2.79% | viability [4] 97.6% | viability [5] 101% | inhibition [6] -0.06% | RAM network inhibition [7] -0.16%

CCN1CCN(CC(=O)Nc2ccc3c(c2)OCCO3)C(=O)C1=O
inactive: growth inhibition [1] 2.63% | growth inhibition [2] 10.1% | viability increase [3] 1.13% | viability [4] 105% | viability [5] 103% | inhibition [6] 0.675% | RAM network inhibition [7] 2.49%

O=C(NCCCN1CCCC1=O)c1ccc2c(c1)ncn2C1CCCCC1
inactive: growth inhibition [1] 0.37% | growth inhibition [2] 2.91% | viability increase [3] 1.87% | viability [4] 105% | viability [5] 109% | inhibition [6] 0.03% | RAM network inhibition [7] 10.9%

COc1ccc(CCNC(=O)CSc2nnnn2-c2ccccc2)cc1
inactive: growth inhibition [1] 2.08% | growth inhibition [2] -9.2% | viability increase [3] -2.24% | viability [4] 94.7% | viability [5] 88.8% | inhibition [6] 1.33% | RAM network inhibition [7] 6.52%

COc1ccc(C)c2sc(=NC(=O)C(C)C)n(C)c12
inactive: growth inhibition [1] -6.53% | growth inhibition [2] 2.31% | viability increase [3] -3.89% | viability [4] 90% | viability [5] 92.4% | inhibition [6] 3.1% | RAM network inhibition [7] 6.3%

COc1ccc(OC)c2[nH]c(=O)c(CCNC(=O)c3cc4ccccc4o3)cc12
inactive: growth inhibition [1] -6.5% | growth inhibition [2] -3.6% | viability increase [3] 2.38% | viability [4] 87.8% | viability [5] 94.7% | inhibition [6] 0.6% | RAM network inhibition [7] 7.96%

CC(C)Cc1cc(-c2ccco2)c(C#N)c(N)n1
inactive: growth inhibition [1] -11.4% | growth inhibition [2] -17.1% | viability increase [3] -4.39% | viability [4] 80.9% | viability [5] 89.4% | inhibition [6] 3.23% | RAM network inhibition [7] 9.01%

Cc1ccc(C2CC(c3ccccc3C)n3nc(N)nc3N2)cc1 (stereo unspecified)
inactive: growth inhibition [1] 0.605% | growth inhibition [2] -2.86% | viability increase [3] -0.57% | viability [4] 84.6% | viability [5] 83% | inhibition [6] 0.77% | RAM network inhibition [7] 4.75%

CC(C)(CC(=O)O)Cc1nc(-c2ccc(Cl)cc2)no1
inactive: growth inhibition [1] 2.38% | growth inhibition [2] 10.4% | viability increase [3] 1.26% | viability [4] 100% | viability [5] 93.2% | inhibition [6] 0.855% | RAM network inhibition [7] -3.9%

CCCCC(=O)OCCNC(=O)c1cc2ccccc2oc1=O
inactive: growth inhibition [1] -3.98% | growth inhibition [2] -0.93% | viability increase [3] -2.04% | viability [4] 92.3% | viability [5] 95.2% | inhibition [6] 2.96% | RAM network inhibition [7] 2.46%

CCCCCSc1nc2c(c(=O)[nH]c(=O)n2C)n1CCc1ccccc1
inactive: growth inhibition [1] -3.08% | growth inhibition [2] -4.46% | viability increase [3] -1.88% | viability [4] 69.6% | viability [5] 87% | inhibition [6] 2.75% | RAM network inhibition [7] 8.01%

Source: PubChem BioAssay
